Experimental data published in paper PMC12679438 (RSC Advances, 2025).

Assays:
[1] = test system: A549; experiment: MTS cytotoxicity assay, 72 h, A549; format: cell-based, human; conditions: Homo sapiens, A549, 72 h, read-out: IC50 A549
Method in brief: (§1)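 Human lines were kept at 37 °C, 5% CO2 in recommended medium plus 10% FCS, penicillin–streptomycin, 2 mM glutamine, 1 mM bicarbonate, 1 mM pyruvate and 20 mM HEPES, and were mycoplasma-tested biweekly. Cells were exposed to test compound for 72 h on a robotic screening platform, then read by MTS. DMSO-treated cells were the negative control. IC50 came from dose–response curves, mean of ≥6 replicates.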

[2] = test system: HCT116; experiment: MTS cytotoxicity assay, 72 h, HCT116; format: cell-based, human; conditions: Homo sapiens, HCT-116, 72 h, read-out: IC50 HCT116
Method in brief: as §1

[3] = test system: HCT116-p53; experiment: MTS cytotoxicity assay, 72 h, HCT116-p53; format: cell-based, human; conditions: Homo sapiens, read-out: IC50 HCT116-p53
Method in brief: as §1

[4] = test system: U2OS; experiment: MTS cytotoxicity assay, 72 h, U2OS; format: cell-based, human; conditions: Homo sapiens, U2OS, read-out: IC50 U2OS
Method in brief: as §1

[5] = test system: RAMOS; experiment: MTS cytotoxicity assay, 72 h, RAMOS; format: cell-based, human; conditions: Homo sapiens, Ramos, read-out: IC50 RAMOS
Method in brief: as §1

[6] = test system: K562; experiment: MTS cytotoxicity assay, 72 h, K562; format: cell-based, human; conditions: Homo sapiens, K562, 72 h, read-out: IC50 K562
Method in brief: as §1

[7] = test system: Jurkat; experiment: MTS cytotoxicity assay, 72 h, Jurkat; format: cell-based, human; conditions: Homo sapiens, Jurkat, read-out: IC50 Jurkat
Method in brief: as §1

[8] = test system: CCRF-CEM; experiment: MTS cytotoxicity assay, 72 h, CCRF-CEM; format: cell-based, human; conditions: Homo sapiens, CCRF-CEM, read-out: IC50 CCRF-CEM
Method in brief: as §1

[9] = test system: BJ; experiment: MTS cytotoxicity assay, 72 h, BJ fibroblasts; format: cell-based, human; conditions: Homo sapiens, BJ, read-out: IC50 BJ
Method in brief: as §1

[10] = test system: MRC-5; experiment: MTS cytotoxicity assay, 72 h, MRC-5 fibroblasts; format: cell-based, human; conditions: Homo sapiens, MRC5, 72 h, read-out: IC50 MRC-5
Method in brief: as §1

[11] = test system: panel of human cell lines; experiment: MTS cytotoxicity assay, statements over groups of cell lines of the panel; format: cell-based; conditions: Homo sapiens, 72 h, read-out: IC50 across all tested cell lines
Method in brief: as §1

SMILES | IC50 [1] [µM] | IC50 [2] [µM] | IC50 [3] [µM] | IC50 [4] [µM] | IC50 [5] [µM] | IC50 [6] [µM] | IC50 [7] [µM] | IC50 [8] [µM] | IC50 [9] [µM] | IC50 [10] [µM] | IC50 [11] [µM]
O=C(NCc1ccco1)C1CN(c2cc(-c3ccc(Cl)cc3)n[nH]c2=O)C1 [Compound 21, 1-(6-(4-chlorophenyl)-3-oxo-2,3-dihydropyridazin-4-yl)-N-(furan-2-ylmethyl)azetidine-3-carboxamide] | > 50 | > 50 | > 50 | > 50 | 37.5 | > 50 | 30.5 | > 50 | > 50 | > 50 | 
COC(=O)c1cncc(-c2cc(N3CC(C(=O)NCc4ccco4)C3)c(=O)[nH]n2)c1 [Compound 23, methyl 5-(5-(3-((furan-2-ylmethyl)carbamoyl)azetidin-1-yl)-6-oxo-1,6-dihydropyridazin-3-yl)nicotinate] | 42.1 | 8.83 | 12.7 | 16.9 | 5.53 | 7.4 | 5.15 | 5.12 | > 50 | > 50 | 
O=C(C1CN(c2cc(-c3ccncc3)n[nH]c2=O)C1)N1CCN(c2ccccc2)CC1 [Compound 28, 4-(3-(4-phenylpiperazine-1-carbonyl)azetidin-1-yl)-6-(pyridin-4-yl)pyridazin-3(2H)-one] | > 50 | > 50 | > 50 | > 50 | > 50 | > 50 | > 50 | > 50 | > 50 | > 50 | 
O=C(C1CN(c2cc(-c3ccccc3)n[nH]c2=O)C1)N1CCN(c2ccccc2)CC1 [Compound 29, 6-phenyl-4-(3-(4-phenylpiperazine-1-carbonyl)azetidin-1-yl)pyridazin-3(2H)-one] | > 50 | > 50 | > 50 | > 50 | > 50 | > 50 | > 50 | > 50 | > 50 | > 50 | 
O=C(NCC(F)(F)F)C1CN(c2cc(-c3ccncc3)n[nH]c2=O)C1 [Compound 34, 1-(3-oxo-6-(pyridin-4-yl)-2,3-dihydropyridazin-4-yl)-N-(2,2,2-trifluoroethyl)azetidine-3-carboxamide] | > 50 | > 50 | > 50 | > 50 | > 50 | > 50 | > 50 | > 50 | > 50 | > 50 | > 50
O=C(NCC(F)(F)F)C1CN(c2cc(-c3ccccc3)n[nH]c2=O)C1 [Compound 35, 1-(3-oxo-6-phenyl-2,3-dihydropyridazin-4-yl)-N-(2,2,2-trifluoroethyl)azetidine-3-carboxamide] | > 50 | > 50 | > 50 | > 50 | > 50 | > 50 | > 50 | > 50 | > 50 | > 50 | > 50
O=C(NCC(F)(F)F)C1CN(c2cc(-c3cccc(F)c3)n[nH]c2=O)C1 [Compound 36, 1-(6-(3-fluorophenyl)-3-oxo-2,3-dihydropyridazin-4-yl)-N-(2,2,2-trifluoroethyl)azetidine-3-carboxamide] | > 50 | > 50 | > 50 | > 50 | > 50 | > 50 | > 50 | > 50 | > 50 | > 50 | > 50
COc1ccc(-c2cc(N3CC(C(=O)NCC(F)(F)F)C3)c(=O)[nH]n2)cc1 [Compound 37, 1-(6-(4-methoxyphenyl)-3-oxo-2,3-dihydropyridazin-4-yl)-N-(2,2,2-trifluoroethyl)azetidine-3-carboxamide] | > 50 | > 50 | > 50 | > 50 | > 50 | > 50 | > 50 | > 50 | > 50 | > 50 | > 50
O=C(c1ccncc1)C1CN(c2cc(-c3ccncc3)n[nH]c2=O)C1 [Compound 46, 4-(3-isonicotinoylazetidin-1-yl)-6-(pyridin-4-yl)pyridazin-3(2H)-one] | > 50 | > 50 | > 50 | > 50 | > 50 | > 50 | 35.9 | 29 | > 50 | > 50 | 
